Measured values taken from ChEMBL document CHEMBL1208666, “Novel 6,8-dibromo-4(3H)quinazolinone derivatives of anti-bacterial and anti-fungal activities” (2010).
Values after ≈ are worked out from the molar mass of the structure shown. Active and inactive are the calls of the source. The calls are words filed in the database; no cut-off is given here.

Columns and labels:
[1] = tested on: Bacillus cereus; experiment: Antibacterial activity against Bacillus cereus after 24 hrs by agar streak dilution method; assay type: functional
In short: (§1)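 Agar streak dilution on Mueller Hinton agar. Compound stock in DMSO was added in graded amounts to molten sterile agar at 40–50 °C. This was poured 3–4 mm deep and left to solidify. Bacterial suspension of about 10^5 cfu/ml was applied to the serially diluted plates. Plates were incubated at 37 °C for 24 h to read the MIC. Strains were food-poisoning isolates from animal byproducts.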

[2] = tested on: Escherichia coli; experiment: Antibacterial activity against Escherichia coli O157 after 24 hrs by agar streak dilution method; assay type: functional; conditions: O157, 24 h
[3] = tested on: Listeria monocytogenes; experiment: Antibacterial activity against Listeria monocytogenes at 100 ug/ml after 24 hrs by paper disc diffusion technique; assay type: functional; conditions: read-out: IZ
In short: (§2)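 Paper disc diffusion on Mueller Hinton agar, autoclaved at 120 °C for 30 min. Medium at 40–50 °C was seeded at 1 ml/100 ml with a 10^5 cfu/ml suspension matched to 0.9 McFarland. It was poured 3–4 mm deep, and discs with compound in DMSO were laid on it. Plates were pre-incubated 1 h at room temperature, then 37 °C for 24 h. The inhibition zone was measured.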

[4] = tested on: Bacillus cereus; experiment: Antibacterial activity against Bacillus cereus at 100 ug/ml after 24 hrs by paper disc diffusion technique; assay type: functional; conditions: read-out: IZ; in short: as §2
[5] = tested on: Listeria monocytogenes; experiment: Antibacterial activity against Listeria monocytogenes after 24 hrs by agar streak dilution method; assay type: functional; in short: as §1
[6] = tested on: Staphylococcus aureus; experiment: Antibacterial activity against Staphylococcus aureus after 24 hrs by agar streak dilution method; assay type: functional; in short: as §1
[7] = tested on: Pseudomonas aeruginosa; experiment: Antibacterial activity against Pseudomonas aeruginosa after 24 hrs by agar streak dilution method; assay type: functional; in short: as §1
[8] = tested on: Aspergillus flavus; experiment: Antifungal activity against Aspergillus flavus at 100 ug/ml after 48 hrs by paper disc diffusion technique; assay type: functional; conditions: for zone of inhibition at 100 µg/mL: read-out: IZ
In short: (§3)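 Paper disc diffusion on Sabouraud dextrose agar, autoclaved at 120 °C for 30 min. Medium at 40–50 °C was seeded at 1 ml/100 ml with a 10^5 cfu/ml fungal suspension matched to 0.9 McFarland. It was poured 3–4 mm deep, and compound discs in DMSO were applied. Plates were pre-incubated 1 h at room temperature, then 28 °C for 48 h. The inhibition zone was recorded.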

[9] = tested on: Aspergillus flavus; experiment: Antifungal activity against Aspergillus flavus after 48 hrs by agar streak dilution method; assay type: functional
In short: (§4)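 Fungal MIC by agar streak dilution on Sabouraud dextrose agar. Compound stock in DMSO was added in graded amounts to molten sterile medium at 40–50 °C. This was poured 3–4 mm deep and left to solidify. Fungal suspension of about 10^5 cfu/ml was applied to the serially diluted plates. Plates were incubated at 37 °C for 48 h.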

[10] = tested on: Salmonella typhimurium; experiment: Antibacterial activity against Salmonella Typhimurium at 100 ug/ml after 24 hrs by paper disc diffusion technique; assay type: functional, Salmonella enterica subsp. enterica serovar Typhimurium; conditions: Salmonella enterica, read-out: IZ; in short: as §2
[11] = tested on: Escherichia coli; experiment: Antibacterial activity against Escherichia coli O157 at 100 ug/ml after 24 hrs by paper disc diffusion technique; assay type: functional; conditions: O157, 24 h, read-out: IZ
[12] = tested on: Candida albicans; experiment: Antifungal activity against Candida albicans at 100 ug/ml after 48 hrs by paper disc diffusion technique; assay type: functional; conditions: for zone of inhibition at 100 µg/mL: read-out: IZ; in short: as §3
[13] = tested on: Pseudomonas aeruginosa; experiment: Antibacterial activity against Pseudomonas aeruginosa at 100 ug/ml after 24 hrs by paper disc diffusion technique; assay type: functional; conditions: read-out: IZ; in short: as §2
[14] = tested on: Salmonella typhimurium; experiment: Antibacterial activity against Salmonella Typhimurium after 24 hrs by agar streak dilution method; assay type: functional, Salmonella enterica subsp. enterica serovar Typhimurium; conditions: Salmonella enterica; in short: as §1
[15] = tested on: Staphylococcus aureus; experiment: Antibacterial activity against Staphylococcus aureus at 100 ug/ml after 24 hrs by paper disc diffusion technique; assay type: functional; conditions: read-out: IZ; in short: as §2
[16] = tested on: Candida albicans; experiment: Antifungal activity against Candida albicans after 48 hrs by agar streak dilution method; assay type: functional; in short: as §4

SMILES	MIC [1]	MIC [2]	zone of inhibition at 100 µg/mL [3]	zone of inhibition at 100 µg/mL [4]	MIC [5]	MIC [6]	MIC [7]	zone of inhibition at 100 µg/mL [8]	MIC [9]	zone of inhibition at 100 µg/mL [10]	zone of inhibition at 100 µg/mL [11]	inhibition zone (IZ) [12]	zone of inhibition at 100 µg/mL [13]	MIC [14]	zone of inhibition at 100 µg/mL [15]	inhibition zone (IZ) [8]	MIC [16]	zone of inhibition at 100 µg/mL [12]
O=C(N/N=C/c1ccc(Cl)cc1)c1ccc(-n2c(-c3ccccc3)nc3c(Br)cc(Br)cc3c2=O)cc1	5.5 µg/mL (≈ 8.64 µM)	20 µg/mL (≈ 31.4 µM)	14 mm	16 mm	30 µg/mL (≈ 47.1 µM)	25 µg/mL (≈ 39.3 µM)	20 µg/mL (≈ 31.4 µM)	16 mm	12.5 µg/mL (≈ 19.6 µM)	10 mm	12 mm	inactive	12 mm	> 50 µg/mL	12 mm			
O=C(NN1C(=O)CCC1=O)c1ccc(-n2c(-c3ccccc3)nc3c(Br)cc(Br)cc3c2=O)cc1	> 50 µg/mL	> 50 µg/mL	12 mm	9 mm	50 µg/mL (≈ 83.9 µM)	> 50 µg/mL	> 50 µg/mL	17 mm	3.5 µg/mL (≈ 5.87 µM)	18 mm	9 mm	inactive	11 mm	1.7 µg/mL (≈ 2.85 µM)	9 mm			
O=C(NN1C(=O)CSC1c1ccccc1)c1ccc(-n2c(-c3ccccc3)nc3c(Br)cc(Br)cc3c2=O)cc1 (stereo not drawn)	50 µg/mL (≈ 73.9 µM)	> 50 µg/mL	13 mm	9 mm	32 µg/mL (≈ 47.3 µM)	25 µg/mL (≈ 37 µM)	35 µg/mL (≈ 51.7 µM)			16 mm	10 mm	inactive	12 mm	4.1 µg/mL (≈ 6.06 µM)	12 mm	inactive		
CC(=O)NNC(=O)c1ccc(-n2c(-c3ccccc3)nc3c(Br)cc(Br)cc3c2=O)cc1	> 50 µg/mL	> 50 µg/mL	14 mm	9 mm	35 µg/mL (≈ 62.9 µM)	40 µg/mL (≈ 71.9 µM)	25 µg/mL (≈ 44.9 µM)	22 mm	1.2 µg/mL (≈ 2.16 µM)	14 mm	9 mm	inactive	13 mm	30 µg/mL (≈ 53.9 µM)	11 mm			
O=C(O)c1cn(C2CC2)c2cc(N3CCNCC3)c(F)cc2c1=O [CIPROFLOXACIN]	0.39 µg/mL (≈ 1.18 µM)		17 mm	20 mm	1.56 µg/mL (≈ 4.71 µM)	1.56 µg/mL (≈ 4.71 µM)	0.78 µg/mL (≈ 2.35 µM)			20 mm	18 mm		19 mm	0.39 µg/mL (≈ 1.18 µM)	18 mm			
OC(Cn1cncn1)(Cn1cncn1)c1ccc(F)cc1F [FLUCONAZOLE]								22 mm	0.78 µg/mL (≈ 2.55 µM)								1.56 µg/mL (≈ 5.09 µM)	18 mm
CC1=NN(C(=O)c2ccc(-n3c(-c4ccccc4)nc4c(Br)cc(Br)cc4c3=O)cc2)C(=O)C1	> 50 µg/mL		16 mm	11 mm	6 µg/mL (≈ 10.3 µM)	40 µg/mL (≈ 68.9 µM)	50 µg/mL (≈ 86.2 µM)	20 mm	2.5 µg/mL (≈ 4.31 µM)	14 mm			12 mm	30 µg/mL (≈ 51.7 µM)	11 mm		50 µg/mL (≈ 86.2 µM)	9 mm
NNC(=O)c1ccc(-n2c(-c3ccccc3)nc3c(Br)cc(Br)cc3c2=O)cc1	25 µg/mL (≈ 48.6 µM)	> 50 µg/mL	11 mm	12 mm	50 µg/mL (≈ 97.2 µM)	> 50 µg/mL	25 µg/mL (≈ 48.6 µM)	15 mm	18.5 µg/mL (≈ 36 µM)	11 mm	10 mm	inactive	13 mm	50 µg/mL (≈ 97.2 µM)	10 mm			
